pKd: −log10 of the molar value. The source made the active and inactive calls. The rule behind the calls is not given here.
Each compound was assayed against T1, Transthyretin (Homo sapiens, UniProt P02766) (assay: Reversible binding affinity to human wild type TTR expressed in Escherichia coli BL-21 at 360 uM by mass spectrometry).

Activity	Structure (SMILES)
Active	OB(O)c1ccc(/C=C/c2ccc(B(O)O)cc2Cl)c(Cl)c1

These compounds were tested on Transthyretin (Homo sapiens), P02766 [V50M] (assay: Inhibition of human TTR V30M mutant expressed in Escherichia coli BL-21 assessed as fibril formation at 14.4 uM incubated for 30 mins measured after 96 hrs by light scattering method relative to control).
Set-up: scale not given: the % may be the effect or the level left

Activity	Structure (SMILES)
14%	Oc1cc(O)cc(/C=C/c2ccc(O)cc2Cl)c1
23%	OB(O)c1ccc(/C=C/c2cc(O)cc(O)c2)cc1
8%	OB(O)c1ccc(/C=C/c2ccc(B(O)O)cc2Cl)c(Cl)c1
27%	Oc1ccc(/C=C/c2ccc(O)cc2Cl)c(Cl)c1
9%	O=C(O)c1cccc(/C=C/c2ccc(O)cc2Cl)c1
28%	O=C(O)c1cccc(/C=C/c2ccc(B(O)O)cc2)c1
120%	O=C(O)c1cccc(/C=C/c2ccc(O)cc2)c1
8%	O=C(O)c1ccc2nc(-c3cc(Cl)cc(Cl)c3)oc2c1
16%	OB(O)c1cccc(/C=C/c2ccc(B(O)O)cc2Cl)c1

Structure (SMILES)	Activity
O=C(O)c1cccc(/C=C/c2ccc(B(O)O)cc2Cl)c1	10%
OB(O)c1ccc(/C=C/c2cc(O)cc(O)c2)c(Cl)c1	12%

Each compound was assayed on Transthyretin (Homo sapiens), P02766 [V50M] (assay: Inhibition of human TTR V30M mutant expressed in Escherichia coli BL-21 assessed as fibril formation at 7.2 uM incubated for 30 mins measured after 96 hrs by light scattering method relative to control).
Set-up: scale not given: the % may be the effect or the level left

Activity	Structure (SMILES)
44%	Oc1cc(O)cc(/C=C/c2ccc(O)cc2Cl)c1
48%	OB(O)c1ccc(/C=C/c2cc(O)cc(O)c2)cc1
32%	OB(O)c1ccc(/C=C/c2ccc(B(O)O)cc2Cl)c(Cl)c1
62%	Oc1ccc(/C=C/c2ccc(O)cc2Cl)c(Cl)c1
41%	O=C(O)c1cccc(/C=C/c2ccc(O)cc2Cl)c1
48%	O=C(O)c1cccc(/C=C/c2ccc(B(O)O)cc2)c1
112%	O=C(O)c1cccc(/C=C/c2ccc(O)cc2)c1
5%	O=C(O)c1ccc2nc(-c3cc(Cl)cc(Cl)c3)oc2c1
54%	OB(O)c1cccc(/C=C/c2ccc(B(O)O)cc2Cl)c1

Structure (SMILES)	Activity
O=C(O)c1cccc(/C=C/c2ccc(B(O)O)cc2Cl)c1	32%
OB(O)c1ccc(/C=C/c2cc(O)cc(O)c2)c(Cl)c1	36%

What follows are compounds tested against T1, Transthyretin (assay: Competitive binding affinity to human wild type TTR expressed in Escherichia coli BL-21 assessed as equilibrium dissociation constant of second site in presence of ANS by spectrofluorometer).

pKd	Structure (SMILES)
6.14	Oc1cc(O)cc(/C=C/c2ccc(O)cc2Cl)c1
6.33	OB(O)c1ccc(/C=C/c2cc(O)cc(O)c2)cc1
6.33	OB(O)c1ccc(/C=C/c2ccc(B(O)O)cc2Cl)c(Cl)c1
6.09	Oc1ccc(/C=C/c2ccc(O)cc2Cl)c(Cl)c1
6.33	O=C(O)c1cccc(/C=C/c2ccc(O)cc2Cl)c1
6.00	O=C(O)c1cccc(/C=C/c2ccc(B(O)O)cc2)c1
5.74	O=C(O)c1cccc(/C=C/c2ccc(O)cc2)c1
6.33	Oc1ccc(/C=C/c2cc(O)cc(O)c2)cc1 [RESVERATROL]

Structure (SMILES)	pKd
O=C(O)c1cccc(/C=C/c2ccc(B(O)O)cc2Cl)c1	6.35
OB(O)c1ccc(/C=C/c2cc(O)cc(O)c2)c(Cl)c1	6.36

These compounds were tested against T1, Transthyretin (assay: Inhibition human wild type TTR expressed in Escherichia coli BL-21 assessed as fibril formation at 14.4 uM incubated for 30 mins after 96 hrs by light scattering method relative to control).
Set-up: scale not given: the % may be the effect or the level left
Method in brief: (§1)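 Ligand (7.2 or 14.4 μM) preincubated 30 min with TTR tetramers (7.2 μM, wild-type or V30M), then diluted twofold into 50 mM sodium acetate, pH 4.4, 100 mM KCl. Turbidity read as A400 at 0 and 96 h, four replicates; percent fibril formation = ligand-well A400 gain over DMF vehicle-well gain ×100, standard deviations propagated.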

Activity	Structure (SMILES)
7%	Oc1cc(O)cc(/C=C/c2ccc(O)cc2Cl)c1
9%	OB(O)c1ccc(/C=C/c2cc(O)cc(O)c2)cc1
3%	OB(O)c1ccc(/C=C/c2ccc(B(O)O)cc2Cl)c(Cl)c1
12%	Oc1ccc(/C=C/c2ccc(O)cc2Cl)c(Cl)c1
3%	O=C(O)c1cccc(/C=C/c2ccc(O)cc2Cl)c1
11%	O=C(O)c1cccc(/C=C/c2ccc(B(O)O)cc2)c1
77%	O=C(O)c1cccc(/C=C/c2ccc(O)cc2)c1
0%	O=C(O)c1ccc2nc(-c3cc(Cl)cc(Cl)c3)oc2c1
9%	Oc1ccc(/C=C/c2cc(O)cc(O)c2)cc1 [RESVERATROL]
10%	OB(O)c1cccc(/C=C/c2ccc(B(O)O)cc2Cl)c1

Structure (SMILES)	Activity
O=C(O)c1cccc(/C=C/c2ccc(B(O)O)cc2Cl)c1	4%
OB(O)c1ccc(/C=C/c2cc(O)cc(O)c2)c(Cl)c1	4%

The compounds below were run against T1, Transthyretin (assay: Inhibition of human wild type TTR expressed in Escherichia coli BL-21 assessed as fibril formation at 7.2 uM incubated for 30 mins measured after 96 hrs by light scattering method relative to control).
Set-up: scale not given: the % may be the effect or the level left
Method in brief: as §1

Activity	Structure (SMILES)
22%	Oc1cc(O)cc(/C=C/c2ccc(O)cc2Cl)c1
21%	OB(O)c1ccc(/C=C/c2cc(O)cc(O)c2)cc1
20%	OB(O)c1ccc(/C=C/c2ccc(B(O)O)cc2Cl)c(Cl)c1
30%	Oc1ccc(/C=C/c2ccc(O)cc2Cl)c(Cl)c1
21%	O=C(O)c1cccc(/C=C/c2ccc(O)cc2Cl)c1
21%	O=C(O)c1cccc(/C=C/c2ccc(B(O)O)cc2)c1
75%	O=C(O)c1cccc(/C=C/c2ccc(O)cc2)c1
22%	O=C(O)c1ccc2nc(-c3cc(Cl)cc(Cl)c3)oc2c1
28%	Oc1ccc(/C=C/c2cc(O)cc(O)c2)cc1 [RESVERATROL]
26%	OB(O)c1cccc(/C=C/c2ccc(B(O)O)cc2Cl)c1

Structure (SMILES)	Activity
O=C(O)c1cccc(/C=C/c2ccc(B(O)O)cc2Cl)c1	16%
OB(O)c1ccc(/C=C/c2cc(O)cc(O)c2)c(Cl)c1	19%
